Assay results from article PMC6018302 (Chemical Science, 2016).

Key:
[1] = test system: pUC19 plasmid DNA; assay: Thermal; format: binding; details: pUC19, phosphate buffer, 37 °C, 24 h, up to 5 : 1 BP : MC ratio
[2] = reference value, CD3OD; cited from earlier work
[3] = Photosubstitution quantum yield under blue light; format: physicochemical; details: blue light irradiation 450 nm, in water
[4] = test system: A549 cells; assay: Cell fractionation and ruthenium uptake by ICP-MS; format: cell-based, human
Summary of the method: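 A549 cells were exposed to test compound for 6 h in the dark, then harvested. Cytosol, membrane, nuclei and cytoskeleton fractions were separated. Ruthenium in each fraction was quantified by ICP-MS.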

[5] = test system: A549 cells; assay: Annexin V-FITC/propidium iodide flow cytometry; format: cell-based, human; details: A549, green light irradiation
Summary of the method: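 A549 cells were treated with test compound (1.5 μM or 10 μM, by complex) for 6 h in the dark. They then received 1 h green light (520 nm, 75 J cm–2) followed by 24 h dark incubation, or were kept dark throughout (31 h). Annexin V-FITC (525 nm) and propidium iodide (670 nm) were read by flow cytometry. Quadrants: lower left live, lower right apoptotic, upper left necrotic, upper right secondary necrotic.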

[6] = Water solubility; format: physicochemical
[7] = test system: A431 and A549 cancer cells; format: cell-based, human; details: 520 nm, 75 J cm^–2, compared to the dark control; maximum
Summary of the method: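 Photo index is the ratio of dark EC50 to green-light EC50 (520 nm, 60 min, 75 J cm–2). Light was applied after 6 h or 24 h dark pre-incubation with test compound (37 °C, 7% CO2). EC50 is the concentration giving 50% viability loss versus untreated wells.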

[8] = Singlet oxygen quantum yield by 1274 nm emission in CD3OD; format: physicochemical; details: 450 nm excitation, under air, 298 K
[9] = test system: pUC19 plasmid DNA; assay: Photoinduced binding to plasmid DNA, agarose gel; details: pUC19, 50 : 1 BP : MC, λirr = 520 nm, 5–60 min
Summary of the method: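 pUC19 plasmid was mixed with test compound (50:1 BP:MC) and irradiated at 520 nm for 5, 15, 30, 45 or 60 min. Controls were dark and irradiated DNA alone and a dark 50:1 sample. Cisplatin was included as a reference. Agarose gel with lambda DNA marker; linear dimer, open circular and supercoiled forms were scored.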

[10] = Dark stability in aqueous and DMSO solutions; format: physicochemical
Summary of the method: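 Test compound solutions in D2O or DMSO were kept in the dark, with DMSO also held at –20 °C, and monitored over time. Chloride effect in aqueous solution was probed by adding NaCl up to 0.15 M.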

[11] = test system: A549 cells; assay: Confocal microscopy of mitochondrial potential; format: cell-based, human; details: A549, TMRE and DRAQ5 staining, green light 75 J cm^–2

N.N.[Cl][Pt][Cl] [Cisplatin, cis-diamineplatinum(II) dichloride, reference compound]
dark thermal DNA binding [1]: typical DNA binding results

[Cl][Ru][Cl].c1ccc(-c2ccccn2)nc1.c1ccc(-c2ccccn2)nc1.c1ccc(-c2ccccn2)nc1 [[Ru(bpy)3]Cl2]
quantum yield of 1O2 generation (Φref) [2]: 73%

[Ru(biqbpy)(dmso)Cl]Cl [[1]Cl]
photosubstitution quantum yield (ΦPS) [3]: 0.3% | preference for the membrane fraction (intracellular distribution) ([4]; A549, 6 h in the dark at EC50 concentration, cell fractionation): strong | total uptake (ruthenium) ([4]; A549, 6 h in the dark at concentration corresponding to the EC50 value, ICP-MS): 16 ng/10^6 cells | dark thermal DNA binding [1]: negligible binding | type of cell death (photocytotoxicity) [5]: apoptosis without any sign of necrosis | solubility in water [6]: water-soluble | photo-indices (increase in cytotoxicity after green light vs dark) [7]: up to 22 | quantum yield of 1O2 generation (Φ1O2) [8]: 1.3% | photoinduced DNA binding [9]: significant retardation of the SC form | dark stability of DMSO solution ([10]; DMSO, –20 °C): stable in the dark at –20 °C for at least six months | stability of Ru–S bond with dmso ligand ([10]; aqueous or DMSO solutions, 298 K): remained stable | hydrolysis of chloride ligand ([10]; upon dissolution in deionized water or D2O): immediately hydrolysed | effect of light irradiation on mitochondria and nuclear DNA [11]: diminished the mitochondrial membrane potential and induced chromosomal condensation
